Data taken from ChEMBL document CHEMBL3108729, “Design, synthesis and anticonvulsant evaluation of N-(benzo[d]thiazol-2-ylcarbamoyl)-2-methyl-4-oxoquinazoline-3(4H)-carbothioamide derivatives: a hybrid pharmacophore approach” (Eur J Med Chem, 2013).
Calls of active or inactive are those of the source. No cut-off for these calls is given here.

Key:
Mus musculus [1] = assay: Anticonvulsant activity in albino mouse assessed as protection against maximal electroshock-induced seizures at 300 mg/kg, ip measured after 4 hrs; assay type: functional, organism-based; design: dose 300 mg/kg
Mus musculus [2] = assay: Anticonvulsant activity in albino mouse assessed as protection against maximal electroshock-induced seizures at 300 mg/kg, ip measured after 0.5 hrs; assay type: functional, organism-based; design: dose 300 mg/kg
Mus musculus [3] = assay: Neurotoxicity in albino mouse at 300 mg/kg, ip after 4 hrs by rotorod test; assay type: toxicity, organism-based; design: dose 300 mg/kg, route intraperitoneal; details: in vivo
Method in brief: (§1)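 Swiss mice, four per dose, received 30, 100 or 300 mg/kg i.p. and were placed on a rotorod at 0.5 and 4 h. Neurotoxicity meant failure to keep balance for 1 min. The value reported is the minimum dose affecting half or more of the mice.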

Mus musculus [4] = assay: Neurotoxicity in ip dosed albino mouse after 0.5 hrs by rotorod test; assay type: toxicity, organism-based; details: in vivo; method in brief: as §1
Mus musculus [5] = assay: Anticonvulsant activity in ip dosed albino mouse assessed as protection against maximal electroshock-induced seizures after 0.5 hrs; assay type: functional; details: read-out: MED
Mus musculus [6] = assay: Neurotoxicity in ip dosed albino mouse after 4 hrs by rotorod test; assay type: toxicity, organism-based; details: in vivo; method in brief: as §1
Mus musculus [7] = assay: Anticonvulsant activity in ip dosed albino mouse assessed as protection against maximal electroshock-induced seizures after 4 hrs; assay type: functional; details: read-out: MED
Mus musculus [8] = assay: Anticonvulsant activity in ip dosed albino mouse assessed as protection against AMPA-induced clonic phase of seizures after 30 mins; assay type: functional; details: 0.5 h
Method in brief: (§2)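 Mice were dosed i.p. over 10–100 µmol/kg. After 30 min, AMPA was injected i.c.v. into a lateral ventricle under ether anaesthesia, at 9.7 nmol for clonus or 11.7 nmol for forelimb tonic extension. Mice were observed singly for 30 min. ED50 values with 95% confidence limits were derived from dose–response data.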

Rattus norvegicus [9] = assay: Anticonvulsant activity in Wistar rat assessed as inhibition of GABA-induced seizures measuring minimum GABA level per 100 mg whole brain required for 50 % inhibition at 30 mg/kg, po for 7 days (reference value: 51.5 +/- 2.60 ug/100 mg brain); assay type: functional
Method in brief: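 Adult Wistar rats in groups of six were dosed orally at 30 mg/kg for 7 days. Whole-brain GABA was then measured enzymatically in ethanol extracts as µg/100 mg tissue. Values are mean ± SEM of six rats versus control (Student's t test).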

Rattus norvegicus [10] = assay: Anticonvulsant activity in Wistar rat assessed as inhibition of GABA-induced seizures measuring minimum GABA level per 100 mg whole brain required for 50 % inhibition at 100 mg/kg, ip as single dose measured after 2 hrs (reference value: 46.4 +/- 5.50 ug/100 mg brain); assay type: functional; details: route intraperitoneal
Rattus norvegicus [11] = assay: Hepatotoxicity in albino rat assessed as change in SGOT level at 30 mg/kg, po for 14 days (reference value: 74.2+/-5.95 units/ml); assay type: toxicity, organism-based; design: dose 30 mg/kg, route oral; details: in vivo, 336 h
Rattus norvegicus [12] = assay: Hepatotoxicity in albino rat assessed as change in SGPT level at 30 mg/kg, po for 14 days (reference value: 46.1+/-5.25 units/ml); assay type: toxicity, organism-based; design: dose 30 mg/kg, route oral; details: in vivo, 336 h
[13] = Protective index, ratio of TD50 for neurotoxicity to ED50 for protection against maximal electroshock-induced seizure in albino rat after 0.5 hrs; assay type: toxicity, organism-based; details: in vivo, read-out: Ratio TD50/ED50
Method in brief: (§3)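 Rats received oral doses in groups of eight at the time of peak effect, with at least three points in the 10–90% range for seizure protection or minimal neurotoxicity. ED50, TD50 and 95% confidence intervals were computed by regression, and PI was calculated as TD50/ED50.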

[14] = Neurotoxicity in po dosed albino rat after 0.5 hrs; assay type: toxicity, organism-based; details: in vivo
Rattus norvegicus [15] = assay: Anticonvulsant activity in po dosed albino rat assessed as protection against pentylenetetrazole-induced seizure after 0.5 hrs; assay type: functional
Rattus norvegicus [16] = assay: Anticonvulsant activity in po dosed albino rat assessed as protection against maximal electroshock-induced seizures after 0.5 hrs; assay type: functional
[17] = Protective index, ratio of TD50 for neurotoxicity to ED50 for protection against pentylenetetrazole-induced seizure in albino rat after 0.5 hrs; assay type: toxicity, organism-based; details: in vivo, read-out: Ratio TD50/ED50; method in brief: as §3
Mus musculus [18] = assay: Anticonvulsant activity in ip dosed albino mouse assessed as protection against AMPA-induced tonic phase of seizures after 30 mins; assay type: functional; details: 0.5 h; method in brief: as §2
Rattus norvegicus [19] = assay: Anticonvulsant activity in po dosed albino rat assessed as protection against pentylenetetrazole-induced seizure after 1 hr; assay type: functional
[20] = Neurotoxicity in po dosed albino rat after 1 hr; assay type: toxicity, organism-based; details: in vivo
Rattus norvegicus [21] = assay: Anticonvulsant activity in po dosed albino rat assessed as protection against maximal electroshock-induced seizures after 1 hr; assay type: functional

Structure (SMILES)	Activity (Mus musculus [1])	Activity (Mus musculus [2])	MTC (Mus musculus [4]) [mg/kg]	minimal effective dose (Mus musculus [5]) [mg/kg]	further results
COc1ccc2nc(NC(=O)NC(=S)n3c(C)nc4cc(F)ccc4c3=O)sc2c1	inactive	inactive	–	–	–
Cc1nc2ccccc2c(=O)n1C(=S)NC(=O)Nc1nc2ccc(O)cc2s1	inactive	inactive	–	–	–
Cc1nc2cc(F)ccc2c(=O)n1C(=S)NC(=O)Nc1nc2c(Cl)cccc2s1	inactive	–	300	300	Activity (Mus musculus [3]): Non-toxic
Cc1ccc2nc(NC(=O)NC(=S)n3c(C)nc4cc(Cl)ccc4c3=O)sc2c1	inactive	inactive	–	–	–
Cc1nc2cc(Cl)ccc2c(=O)n1C(=S)NC(=O)Nc1nc2cc(Cl)ccc2s1	inactive	–	–	300	–
Cc1nc2cc(F)ccc2c(=O)n1C(=S)NC(=O)Nc1nc2cc(Cl)ccc2s1	inactive	–	100	300	MTC (Mus musculus [6]): 300 mg/kg
Cc1nc2cc(Cl)ccc2c(=O)n1C(=S)NC(=O)Nc1nc2ccc(OC(F)(F)F)cc2s1	–	–	300	100	Activity (Mus musculus [3]): Non-toxic; minimal effective dose (Mus musculus [7]): 100 mg/kg
Cc1nc2cc(Cl)ccc2c(=O)n1C(=S)NC(=O)Nc1nc2ccc(O)cc2s1	inactive	inactive	–	–	–
Cc1nc2ccccc2c(=O)n1C(=S)NC(=O)Nc1nc2ccc(OC(F)(F)F)cc2s1	–	–	300	30	ED50 (Mus musculus [8]): 37.9 µmol/kg; GABA level (Rattus norvegicus [9]): 68.2 µg/100 mg brain; GABA level (Rattus norvegicus [10]): 75.5 µg/100 mg brain; Activity (Rattus norvegicus [11]): 72.4 U/ml; Activity (Rattus norvegicus [12]): 44.7 U/ml; selectivity ratio at 0.5 h [13]: > 26; TD50 at 0.5 h [14]: > 2150 µmol/kg; ED50 (Rattus norvegicus [15]): 510 µmol/kg; ED50 (Rattus norvegicus [16]): 82.5 µmol/kg; Activity (Mus musculus [3]): Non-toxic; minimal effective dose (Mus musculus [7]): 30 mg/kg; selectivity ratio at 0.5 h [17]: > 4.2; ED50 (Mus musculus [18]): 28.5 µmol/kg
Cc1nc2ccccc2c(=O)n1C(=S)NC(=O)Nc1nc2ccc(Br)cc2s1	–	–	300	100	Activity (Mus musculus [3]): Non-toxic; minimal effective dose (Mus musculus [7]): 300 mg/kg
NC(=O)N1c2ccccc2C=Cc2ccccc21 [CARBAMAZEPINE]	–	–	100	30	ED50 (Rattus norvegicus [19]): > 1060 µmol/kg; TD50 at 1 h [20]: 1530 µmol/kg; ED50 (Rattus norvegicus [21]): 15.1 µmol/kg; MTC (Mus musculus [6]): 300 mg/kg; minimal effective dose (Mus musculus [7]): 100 mg/kg
Cc1nc2cc(Cl)ccc2c(=O)n1C(=S)NC(=O)Nc1nc2ccc(Br)cc2s1	inactive	–	300	100	MTC (Mus musculus [6]): 300 mg/kg
COc1ccc2nc(NC(=O)NC(=S)n3c(C)nc4cc(Cl)ccc4c3=O)sc2c1	inactive	inactive	–	–	–
Cc1ccc2nc(NC(=O)NC(=S)n3c(C)nc4cc(F)ccc4c3=O)sc2c1	inactive	inactive	–	–	–
COc1ccc2nc(NC(=O)NC(=S)n3c(C)nc4ccccc4c3=O)sc2c1	inactive	inactive	–	–	–
Cc1nc2ccccc2c(=O)n1C(=S)NC(=O)Nc1nc2c(Br)cccc2s1	inactive	inactive	–	–	–
